In series [1] the target is Prostaglandin F2-alpha receptor (Homo sapiens, UniProt P43088). Briefly: Binding affinity towards FP receptor expressed in HEK293 ebna cells recombinantly expressing the corresponding human prostanoid cDNAs. It counts as cell-based. Summed up: (§1)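 Competition binding used membrane preparations, not intact cells, from HEK293ebna cells expressing each recombinant human prostanoid receptor cDNA.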

A further series addresses Prostacyclin receptor (Homo sapiens, UniProt P43119). Briefly: Binding affinity towards IP receptor expressed in HEK293 ebna cells recombinantly expressing the corresponding human prostanoid cDNAs. In kind it is cell-based. A digest of the protocol: as §1
Series [2] deals with Prostaglandin E2 receptor EP2 subtype (Homo sapiens, UniProt P43116). Briefly: Binding affinity towards EP2 receptor expressed in HEK293 ebna cells recombinantly expressing the corresponding human prostanoid cDNAs. It counts as cell-based. A digest of the protocol: as §1
In series [3] the target is T1, Prostaglandin D2 receptor (Homo sapiens, UniProt Q13258).
T1 sequence (Q13258 whole entry): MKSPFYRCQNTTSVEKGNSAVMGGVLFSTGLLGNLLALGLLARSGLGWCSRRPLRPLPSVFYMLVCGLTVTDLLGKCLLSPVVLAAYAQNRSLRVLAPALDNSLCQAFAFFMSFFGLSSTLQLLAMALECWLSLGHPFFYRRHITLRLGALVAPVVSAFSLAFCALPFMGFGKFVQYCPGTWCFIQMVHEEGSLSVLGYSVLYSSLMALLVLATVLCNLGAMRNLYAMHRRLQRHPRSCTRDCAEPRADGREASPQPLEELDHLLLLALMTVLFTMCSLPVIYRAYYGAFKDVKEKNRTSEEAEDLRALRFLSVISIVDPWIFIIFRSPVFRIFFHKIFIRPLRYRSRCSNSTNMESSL
Kind of series: Binding affinity towards DP receptor expressed in HEK293 ebna cells recombinantly expressing the corresponding human prostanoid cDNAs. It counts as cell-based. A digest of the protocol:
as §1

Series [4] in a line: Half-life after intravenous dose in rat. In kind it is ADME, organism-based. The note with it: in vivo.
The target in another series is T2, Thromboxane A2 receptor (Homo sapiens, UniProt P21731).
T2 sequence (P21731 whole entry): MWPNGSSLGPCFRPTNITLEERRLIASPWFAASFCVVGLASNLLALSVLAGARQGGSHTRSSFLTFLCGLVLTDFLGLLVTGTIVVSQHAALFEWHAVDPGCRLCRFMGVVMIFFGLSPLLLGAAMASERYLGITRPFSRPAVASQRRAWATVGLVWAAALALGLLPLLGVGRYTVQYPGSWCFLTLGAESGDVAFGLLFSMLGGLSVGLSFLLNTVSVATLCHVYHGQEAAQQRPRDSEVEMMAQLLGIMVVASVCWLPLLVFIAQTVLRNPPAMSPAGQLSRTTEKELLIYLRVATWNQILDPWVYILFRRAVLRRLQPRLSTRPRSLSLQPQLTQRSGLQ
Briefly: Binding affinity towards TP receptor expressed in HEK293 ebna cells recombinantly expressing the corresponding human prostanoid cDNAs. In kind it is cell-based. A digest of the protocol:
as §1

Series [5] has as its target T3, Prostaglandin E2 receptor EP3 subtype (Homo sapiens, UniProt P43115).
T3 sequence (P43115 whole entry): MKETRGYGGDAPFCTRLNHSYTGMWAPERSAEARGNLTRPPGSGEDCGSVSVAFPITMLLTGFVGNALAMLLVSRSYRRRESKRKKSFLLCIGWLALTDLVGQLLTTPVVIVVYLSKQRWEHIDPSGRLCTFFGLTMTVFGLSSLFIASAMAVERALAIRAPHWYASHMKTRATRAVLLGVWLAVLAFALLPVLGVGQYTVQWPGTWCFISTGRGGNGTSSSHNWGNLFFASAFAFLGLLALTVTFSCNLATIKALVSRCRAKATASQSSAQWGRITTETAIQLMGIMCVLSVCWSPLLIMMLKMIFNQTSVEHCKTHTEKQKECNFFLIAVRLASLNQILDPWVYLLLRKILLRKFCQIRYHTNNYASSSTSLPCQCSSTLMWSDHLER
Briefly: Binding affinity towards EP3 receptor expressed in HEK293 ebna cells recombinantly expressing the corresponding human prostanoid cDNAs. In kind it is cell-based. Summed up:
as §1

Series [6] concerns the target T4, Prostaglandin E2 receptor EP1 subtype (Homo sapiens, UniProt P34995).
T4 sequence (P34995 whole entry): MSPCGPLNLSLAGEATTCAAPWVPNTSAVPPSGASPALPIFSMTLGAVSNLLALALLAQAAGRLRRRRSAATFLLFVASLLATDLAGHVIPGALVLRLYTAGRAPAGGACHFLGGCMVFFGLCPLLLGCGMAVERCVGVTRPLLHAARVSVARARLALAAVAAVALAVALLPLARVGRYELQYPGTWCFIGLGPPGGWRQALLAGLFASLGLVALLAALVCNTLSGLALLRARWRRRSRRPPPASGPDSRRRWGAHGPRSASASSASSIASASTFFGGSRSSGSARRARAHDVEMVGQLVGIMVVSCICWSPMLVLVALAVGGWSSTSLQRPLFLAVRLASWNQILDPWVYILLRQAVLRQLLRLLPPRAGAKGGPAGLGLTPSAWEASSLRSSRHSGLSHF
Kind of series: Binding affinity towards EP1 receptor expressed in HEK293 ebna cells recombinantly expressing the corresponding human prostanoid cDNAs. In kind it is cell-based. Summed up:
as §1

Series [7] concerns the target T5, Prostaglandin E2 receptor EP4 subtype (Homo sapiens, UniProt P35408). Kind of series: Inhibitory activity against human EP4 receptor expressed in HEK293 ebna cells. It counts as cell-based.
Series [8] addresses T5, Prostaglandin E2 receptor EP4 subtype. Briefly: EP4 agonist potency utilizing a stable clone of pSV40-EP4 transfected into HEK293 cells expressing EP4 receptor. In kind it is functional, cell-based. A digest of the protocol: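 A HEK293 stable clone carried pSV40-EP4 at about 50 fmol/mg receptor. Whole-cell cAMP assay: 1×10⁵ cells per sample were suspended in 0.2 mL HBSS with 2 mM IBMX. Compound or PGE₂ was given in DMSO at a constant final 1.8% (v/v). Incubation ran 10 min at 37 °C and was stopped by 3 min in boiling water. cAMP was read by [¹²⁵I]cAMP scintillation proximity assay.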

The target is the same in series [9]. Briefly: Binding affinity towards EP4 receptor expressed in HEK293 ebna cells recombinantly expressing the corresponding human prostanoid cDNAs. It counts as cell-based.

T5 sequence (P35408 whole entry): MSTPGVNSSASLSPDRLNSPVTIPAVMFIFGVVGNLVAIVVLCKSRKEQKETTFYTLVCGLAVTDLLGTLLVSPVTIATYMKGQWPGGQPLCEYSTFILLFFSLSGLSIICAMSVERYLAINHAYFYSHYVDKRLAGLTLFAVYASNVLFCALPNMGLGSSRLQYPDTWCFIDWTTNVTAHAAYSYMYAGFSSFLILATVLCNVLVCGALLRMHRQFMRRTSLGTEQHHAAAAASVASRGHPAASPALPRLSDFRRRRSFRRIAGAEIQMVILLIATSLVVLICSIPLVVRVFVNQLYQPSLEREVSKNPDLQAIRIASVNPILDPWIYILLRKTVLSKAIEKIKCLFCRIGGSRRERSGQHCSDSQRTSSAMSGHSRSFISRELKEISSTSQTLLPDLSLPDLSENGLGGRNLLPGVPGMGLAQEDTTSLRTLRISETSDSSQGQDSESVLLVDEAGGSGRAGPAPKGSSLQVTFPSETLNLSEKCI
Prostacyclin receptor, sequence (P43119 whole entry): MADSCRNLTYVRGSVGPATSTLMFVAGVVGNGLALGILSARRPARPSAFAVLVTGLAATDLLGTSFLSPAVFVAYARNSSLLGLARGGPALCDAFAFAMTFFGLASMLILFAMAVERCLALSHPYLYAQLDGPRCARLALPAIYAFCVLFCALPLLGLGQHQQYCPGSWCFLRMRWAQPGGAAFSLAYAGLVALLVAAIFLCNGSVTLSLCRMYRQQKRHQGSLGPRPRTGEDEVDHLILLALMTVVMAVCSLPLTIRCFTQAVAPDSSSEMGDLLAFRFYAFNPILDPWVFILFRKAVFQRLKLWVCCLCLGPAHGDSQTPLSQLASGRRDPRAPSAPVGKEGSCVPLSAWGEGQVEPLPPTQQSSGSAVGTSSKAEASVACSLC
Prostaglandin E2 receptor EP2 subtype, sequence (P43116 whole entry): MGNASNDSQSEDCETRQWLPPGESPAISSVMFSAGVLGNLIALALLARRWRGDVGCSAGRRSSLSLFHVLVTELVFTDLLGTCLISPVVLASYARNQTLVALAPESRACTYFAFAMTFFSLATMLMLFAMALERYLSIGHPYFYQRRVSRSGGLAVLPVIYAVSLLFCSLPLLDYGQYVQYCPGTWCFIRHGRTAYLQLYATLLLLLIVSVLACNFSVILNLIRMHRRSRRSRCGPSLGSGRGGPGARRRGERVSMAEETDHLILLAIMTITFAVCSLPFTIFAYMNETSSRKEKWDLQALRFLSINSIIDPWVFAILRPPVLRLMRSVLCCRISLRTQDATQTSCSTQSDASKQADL
Prostaglandin F2-alpha receptor, sequence (P43088 whole entry): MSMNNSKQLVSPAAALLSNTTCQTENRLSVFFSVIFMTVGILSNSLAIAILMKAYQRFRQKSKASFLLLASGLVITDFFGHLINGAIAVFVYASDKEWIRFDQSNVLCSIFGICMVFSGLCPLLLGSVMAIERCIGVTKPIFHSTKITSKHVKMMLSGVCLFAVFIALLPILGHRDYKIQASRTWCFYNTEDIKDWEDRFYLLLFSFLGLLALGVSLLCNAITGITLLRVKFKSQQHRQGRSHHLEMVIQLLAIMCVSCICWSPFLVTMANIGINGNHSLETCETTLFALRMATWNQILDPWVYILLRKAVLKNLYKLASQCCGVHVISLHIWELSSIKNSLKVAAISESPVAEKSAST

For the compound `O=C(O)CCCCCCN1C(=O)CC[C@@H]1/C=C/C(O)Cc1ccccc1` (stereo partly drawn), the Ki (in series [1]; at Prostacyclin receptor; in [2]; in [3]; at Thromboxane A2 receptor; in [5]) was over 13 µM in each case. Moreover, the inhibition constant Ki in [6] was over 13 µM. In addition, the half-life in series [4] was under 20 min.
In the case of `O=C1CC[C@H](/C=C/[C@@H](O)Cc2ccccc2)N1CCCCCCc1nnn[nH]1`, the Ki (in [1]; on Prostacyclin receptor; in [2]; in series [3]; at Thromboxane A2 receptor; in series [5]) was over 13 µM throughout. The inhibitory constant (Ki) in [6] was over 13 µM; in [9], 0.0012 µM. Besides, the half-maximal inhibitory concentration (IC50) in series [7] worked out at 0.0014 µM. The compound further gave an EC50 in series [8] of 0.0025 µM.

One may read the Ki as the equilibrium dissociation constant of an inhibitor or competing ligand from its target. A word on the half-life: it is the time in which the quantity being followed falls by half. By IC50 is commonly meant the concentration needed to halve the response being measured. For orientation: EC50 means the concentration needed to bring the measured effect to its halfway point. The low end stands for an effect from little substance, the high end for a need for much substance.

The values above are taken from ChEMBL document CHEMBL1136653, “Discovery of a potent and selective agonist of the prostaglandin EP4 receptor” (Bioorg Med Chem Lett, 2003).
